# Results: ChEMBL document CHEMBL5390275, “Molecular Graph-Based Deep Learning Algorithm Facilitates an Imaging-Based Strategy for Rapid Discovery of Small Molecules Modulating Biomolecular Condensates” (J Med Chem, 2023)
# Activity calls are given as the source filed them. The rule behind the calls is not given here.
# Assays:
# [1] = molecular target: TAR DNA-binding protein 43 (Homo sapiens) (UniProt Q13148); assay: Inhibition of human TDP-43 in human SH-SY5Y cells assessed a splicing changes in normal STMN2 mRNA at 10 uM incubated for 24 hrs by qPCR analysis; type: cell-based
# Method in brief: (§1)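 SH-SY5Y neuron-like cells (DMEM/F12, 10% FBS) given compound at 10uM final for 24 h; total RNA then harvested and normal and cryptic spliced STMN2 mRNA quantified by real-time PCR.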
# DLD-1 [2] = assay: Inhibition of sodium arsenite induced stress granule formation in human DLD-1 cells at 10 uM incubated for 24 hrs followed by sodium arsenite stimulation for 1 hr by G3BP1 staining based immunostaining analysis; type: functional, cell-based
# Method in brief: (§2)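 DLD1 cells on glass-bottom plates treated with compound at 10uM for 24 h, then 250uM sodium arsenite for 1 h; DMSO control. Fixed in 4% PFA 10 min RT, permeabilized, blocked (5% BSA, 0.1% Triton X-100), stained with anti-G3BP1 and anti-NPM1 (1:100, 1 h RT), secondaries 1:1000 30 min, DAPI; spinning-disc confocal max-projection images analysed.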
# [3] = molecular target: Nuclear receptor corepressor 2 (Homo sapiens) (UniProt Q9Y618); assay: Inhibition of doxycycline induced NCOR2 anisosomes formation in human U2OS cells expressing ALS-causing NCOR2 anisosomes assessed as change in NCOR2 droplets morphology at 10 uM incubated for 24 hrs by fluorescence imaging analysis; type: cell-based
# Method in brief: (§3)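 U2OS cells stably expressing inducible TDP-43 K181E or NCOR2 anisosomes, treated with compound for 24 h (10uM, or a concentration series), then fixed and imaged; fraction of demixing cells quantified from fluorescent images.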
# [4] = tested on: TAR DNA-binding protein 43 (Homo sapiens), Q13148 [K181E]; assay: Inhibition of doxycycline induced TDP-43 K181E mutant anisosomes formation in human U2OS cells expressing ALS-causing TDP-43 K181E mutant anisosomes assessed as change in TDP-43 droplets morphology at 1 to 10 uM incubated for 24 hrs by fluorescence imaging analysis; type: cell-based; settings: dose 1-10 µM; method in brief: as §3
# SH-SY5Y = assay: Inhibition of TDP-43 2KQ mutant in human SH-SY5Y cells assessed a splicing changes in cryptic STMN2 mRNA at 10 uM incubated for 24 hrs by qPCR analysis; type: cell-based; method in brief: as §1
# DLD-1 [5] = assay: Inhibition of doxycycline induced TDP-43 2KQ mutant anisosomes formation in human DLD-1 cells expressing TDP-43 2KQ mutant anisosomes at 10 uM incubated for 24 hrs by fluorescence imaging analysis; type: cell-based
# Method in brief: (§4)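 Stable lentivirally transduced DLD1 (single-cell clones sorted by fluorescence) or U2OS lines expressing inducible TDP-43 anisosomes; plated 4000 cells/well, overnight, then compound 24 h; cells fixed, fluorescent anisosomes imaged on ImageExpress HTai and anisosome number per cell quantified.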
# U2OS = assay: Inhibition of doxycycline induced TDP-43 2KQ mutant anisosomes formation in human U2OS cells expressing TDP-43 2KQ mutant anisosomes at 10 uM incubated for 24 hrs by fluorescence imaging analysis; type: cell-based; method in brief: as §4
# DLD-1 [6] = assay: Inhibition of sodium arsenite stimulated human DLD-1 cells assessed as change in nucleolus morphology at 10 uM incubated for 24 hrs followed by sodium arsenite stimulation for 1 hr by NPM1 staining based immunostaining analysis; type: functional, cell-based; method in brief: as §2
# Chain of TAR DNA-binding protein 43 (Homo sapiens), Q13148 [K181E] (Q13148 whole entry K181E): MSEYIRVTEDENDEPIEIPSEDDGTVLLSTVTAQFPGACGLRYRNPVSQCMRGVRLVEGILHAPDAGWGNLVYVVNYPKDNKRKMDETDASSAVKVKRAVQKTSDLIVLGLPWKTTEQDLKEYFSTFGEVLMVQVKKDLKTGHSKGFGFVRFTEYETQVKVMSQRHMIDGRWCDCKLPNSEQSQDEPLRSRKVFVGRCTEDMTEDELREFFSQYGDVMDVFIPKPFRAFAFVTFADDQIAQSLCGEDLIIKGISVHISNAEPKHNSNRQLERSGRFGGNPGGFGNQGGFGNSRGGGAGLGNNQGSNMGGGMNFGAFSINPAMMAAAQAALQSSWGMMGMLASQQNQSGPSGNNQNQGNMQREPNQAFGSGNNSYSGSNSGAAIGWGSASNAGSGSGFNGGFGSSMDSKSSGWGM
# Chain of TAR DNA-binding protein 43 (Homo sapiens) (Q13148 whole entry, canonical isoform): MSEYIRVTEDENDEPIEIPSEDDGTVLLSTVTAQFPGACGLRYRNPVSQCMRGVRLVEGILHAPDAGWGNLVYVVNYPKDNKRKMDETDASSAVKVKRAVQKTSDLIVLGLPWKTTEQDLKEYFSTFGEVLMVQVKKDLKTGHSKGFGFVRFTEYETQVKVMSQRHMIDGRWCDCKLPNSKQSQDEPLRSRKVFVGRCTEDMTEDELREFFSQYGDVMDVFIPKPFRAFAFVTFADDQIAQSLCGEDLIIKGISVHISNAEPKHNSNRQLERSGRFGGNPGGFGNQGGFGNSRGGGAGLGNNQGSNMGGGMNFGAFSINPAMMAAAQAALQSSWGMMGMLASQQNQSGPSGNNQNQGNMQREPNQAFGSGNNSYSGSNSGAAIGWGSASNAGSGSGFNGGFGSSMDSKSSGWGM
# Chain of Nuclear receptor corepressor 2 (Homo sapiens) (Q9Y618 whole entry): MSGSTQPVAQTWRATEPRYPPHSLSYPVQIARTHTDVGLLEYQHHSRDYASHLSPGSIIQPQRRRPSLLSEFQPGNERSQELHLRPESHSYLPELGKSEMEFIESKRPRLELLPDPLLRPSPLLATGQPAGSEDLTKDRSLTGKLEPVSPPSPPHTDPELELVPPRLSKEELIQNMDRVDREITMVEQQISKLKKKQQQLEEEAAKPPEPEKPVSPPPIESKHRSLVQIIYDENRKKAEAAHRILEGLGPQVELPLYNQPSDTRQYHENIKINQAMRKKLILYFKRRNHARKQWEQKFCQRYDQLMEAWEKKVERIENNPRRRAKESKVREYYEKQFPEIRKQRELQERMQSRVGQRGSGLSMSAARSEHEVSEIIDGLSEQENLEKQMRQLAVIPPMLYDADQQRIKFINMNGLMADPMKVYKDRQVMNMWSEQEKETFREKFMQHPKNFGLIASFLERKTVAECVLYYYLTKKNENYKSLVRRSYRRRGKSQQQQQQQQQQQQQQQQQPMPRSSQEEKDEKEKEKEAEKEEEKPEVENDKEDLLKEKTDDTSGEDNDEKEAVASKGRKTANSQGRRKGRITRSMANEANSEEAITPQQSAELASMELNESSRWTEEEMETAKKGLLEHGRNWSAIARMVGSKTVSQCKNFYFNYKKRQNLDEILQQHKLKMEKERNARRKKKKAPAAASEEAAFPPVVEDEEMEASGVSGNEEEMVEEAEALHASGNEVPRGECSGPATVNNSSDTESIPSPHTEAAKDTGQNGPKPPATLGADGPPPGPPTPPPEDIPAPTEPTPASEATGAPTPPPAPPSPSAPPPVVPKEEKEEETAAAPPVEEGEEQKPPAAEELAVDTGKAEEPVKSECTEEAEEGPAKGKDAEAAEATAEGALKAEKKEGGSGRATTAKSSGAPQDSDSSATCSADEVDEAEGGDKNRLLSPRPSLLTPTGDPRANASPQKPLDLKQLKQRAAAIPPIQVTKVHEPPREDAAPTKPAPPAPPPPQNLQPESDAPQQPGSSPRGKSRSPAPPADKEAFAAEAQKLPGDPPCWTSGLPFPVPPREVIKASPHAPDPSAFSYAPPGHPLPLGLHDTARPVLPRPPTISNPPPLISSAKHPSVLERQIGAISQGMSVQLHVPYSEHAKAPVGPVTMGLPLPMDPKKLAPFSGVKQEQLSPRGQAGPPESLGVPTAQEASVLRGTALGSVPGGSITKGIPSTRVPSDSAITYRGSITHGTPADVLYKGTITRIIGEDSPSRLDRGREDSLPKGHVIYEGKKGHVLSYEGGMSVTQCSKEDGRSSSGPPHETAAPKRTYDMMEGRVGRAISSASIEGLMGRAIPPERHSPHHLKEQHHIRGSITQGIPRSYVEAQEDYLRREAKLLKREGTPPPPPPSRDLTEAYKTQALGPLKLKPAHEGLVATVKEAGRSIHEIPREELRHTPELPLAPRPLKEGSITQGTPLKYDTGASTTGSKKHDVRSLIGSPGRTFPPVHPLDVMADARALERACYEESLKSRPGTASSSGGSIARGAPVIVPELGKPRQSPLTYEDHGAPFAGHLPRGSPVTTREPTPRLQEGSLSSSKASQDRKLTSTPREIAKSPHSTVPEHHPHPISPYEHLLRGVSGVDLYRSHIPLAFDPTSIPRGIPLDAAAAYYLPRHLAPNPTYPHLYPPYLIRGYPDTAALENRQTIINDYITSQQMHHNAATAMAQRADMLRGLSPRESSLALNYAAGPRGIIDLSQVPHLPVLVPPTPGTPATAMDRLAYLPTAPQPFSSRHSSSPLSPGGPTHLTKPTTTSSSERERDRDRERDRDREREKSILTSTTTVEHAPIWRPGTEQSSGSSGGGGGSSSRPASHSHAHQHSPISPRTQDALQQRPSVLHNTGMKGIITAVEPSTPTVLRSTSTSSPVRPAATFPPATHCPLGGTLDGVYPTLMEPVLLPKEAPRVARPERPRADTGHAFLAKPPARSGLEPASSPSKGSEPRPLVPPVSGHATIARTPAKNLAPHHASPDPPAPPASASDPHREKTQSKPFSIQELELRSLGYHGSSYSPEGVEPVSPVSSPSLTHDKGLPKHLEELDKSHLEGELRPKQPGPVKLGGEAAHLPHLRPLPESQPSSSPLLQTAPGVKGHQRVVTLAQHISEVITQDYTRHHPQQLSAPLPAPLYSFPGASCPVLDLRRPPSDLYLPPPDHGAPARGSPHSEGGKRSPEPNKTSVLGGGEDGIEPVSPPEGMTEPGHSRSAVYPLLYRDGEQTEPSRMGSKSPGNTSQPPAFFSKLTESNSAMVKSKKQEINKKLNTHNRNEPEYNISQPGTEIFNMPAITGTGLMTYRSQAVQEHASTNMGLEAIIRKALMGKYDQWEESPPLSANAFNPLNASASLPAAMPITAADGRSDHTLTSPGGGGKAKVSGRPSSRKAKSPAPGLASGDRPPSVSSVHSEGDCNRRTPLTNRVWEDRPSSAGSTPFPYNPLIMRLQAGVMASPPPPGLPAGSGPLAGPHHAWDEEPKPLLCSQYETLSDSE
SMILES,inhibition [1],inhibition [3],inhibition [4],inhibition (DLD-1 [2]),inhibition (SH-SY5Y),inhibition (DLD-1 [5]),inhibition (U2OS),inhibition (DLD-1 [6])
Cc1ccc(CCNc2ncnc3onc(C)c23)cc1,inactive,–,–,inactive,Active,inactive,inactive,–
C=C1C(=O)O[C@H]2C3=C(C)CCC[C@]3(C)C(=O)C[C@@H]12,inactive,Active,Active,Active,–,Active,Active,Active
COc1ccc2[nH]c(=O)c3c(c2c1)OC(C)(C)C=C3,inactive,inactive,Dose-Dependent Effect,inactive,–,Active,Active,–

# Now from value to compound, other results behind:
inhibition [1],inhibition [3],inhibition [4],SMILES,inhibition (DLD-1 [2]),inhibition (SH-SY5Y),inhibition (DLD-1 [5]),inhibition (U2OS),inhibition (DLD-1 [6])
inactive,–,–,COc1ccc(S(=O)(=O)NCC(c2ccco2)S(=O)(=O)c2cccs2)cc1F (centres undefined),inactive,–,–,–,–
inactive,Active,inactive,COc1ccc(NC(=O)Cn2c(SCc3ccc(F)cc3)nc3cccnc32)cc1OC,inactive,–,–,–,–
